Drawing on ChEMBL document CHEMBL2150901, “Synthesis and biological activity of tricyclic cycloalkylimidazo-, pyrimido- and diazepinopurinediones” (Eur J Med Chem, 2011), this text covers inhibition, Activity and Ki for one molecule.

Data set [1] addresses T1, Adenosine receptor A3 (Homo sapiens) (UniProt P0DMS8).
T1 sequence (whole entry): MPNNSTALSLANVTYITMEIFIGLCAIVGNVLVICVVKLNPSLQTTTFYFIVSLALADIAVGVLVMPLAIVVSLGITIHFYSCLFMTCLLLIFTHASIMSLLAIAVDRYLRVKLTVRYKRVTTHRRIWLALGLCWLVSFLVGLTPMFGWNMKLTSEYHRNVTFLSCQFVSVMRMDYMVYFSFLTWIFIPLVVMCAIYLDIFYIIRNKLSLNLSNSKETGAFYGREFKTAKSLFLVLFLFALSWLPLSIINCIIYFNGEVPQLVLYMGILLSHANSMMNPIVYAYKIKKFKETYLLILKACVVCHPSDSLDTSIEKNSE
Nature of the data set: Displacement of [3H]PSB-11 from human recombinant adenosine A3 receptor expressed in CHO cells at 10 uM. Type of data set: cell-based. The method, boiled down:
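CHO cell membranes expressing the human receptor. Radioligands: A1 [3H]CCPA; A2B [3H]ZM241385 or [3H]PSB-603; A3 [3H]PSB-11. […] Potent compounds run at 6–7 concentrations spanning 3 orders of magnitude; Ki ± SEM.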
For orientation: Loss of bound radioactivity is the signal in a displacement assay; it reports binding, not function.

In data set [2] the test system is Mus musculus. Nature of the data set: Anticonvulsant activity in F1 albino mouse assessed as protection against maximal electroshock-induced seizures at 300 mg/kg, ip after 0.5 hrs. Type of data set: functional, organism-based. More on the design: dose 300 mg/kg. The essentials: (§1)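 Male albino F-1 mice (18–25 g), groups of 1–5 (rotorod 2–8). Compound given ip as a suspension in 0.5% methylcellulose at 30, 100 and 300 mg/kg. Seizures by maximal electroshock or subcutaneous pentylenetetrazole; neurotoxicity by rotorod. Read at 0.5 and 4 h, with some at 0.25, 1 and 2 h. Value is the minimum active dose, with protected (or toxic)/tested animals.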
(The maximal electroshock test induces tonic seizures with an electrical stimulus.)

Data set [3] relates to Mus musculus. The experiment in a line: Anticonvulsant activity in F1 albino mouse assessed as protection against subcutaneous pentylenetetrazole-induced seizures at 300 mg/kg, ip after 0.25 hrs. Format: functional, organism-based. More on the design: dose 300 mg/kg. The method, boiled down: as §1
Data set [4] relates to Mus musculus. The experiment in a line: Anticonvulsant activity in F1 albino mouse assessed as protection against subcutaneous pentylenetetrazole-induced seizures at 100 mg/kg, ip after 0.5 hrs. The arrangement: dose 100 mg/kg. Format: functional, organism-based. The essentials: as §1
In data set [5] the test system is Mus musculus. Nature of the data set: Anticonvulsant activity in F1 albino mouse assessed as protection against subcutaneous pentylenetetrazole-induced seizures at 300 mg/kg, ip after 1 hr. Type of data set: functional, organism-based. The arrangement: dose 300 mg/kg. The essentials: as §1
The test system of data set [6] is Mus musculus. Nature of the data set: Anticonvulsant activity in F1 albino mouse assessed as protection against subcutaneous pentylenetetrazole-induced seizures at 300 mg/kg, ip after 4 hrs. Type of data set: functional, organism-based. The arrangement: dose 300 mg/kg. The essentials:
as §1

Data set [7] concerns Mus musculus. Nature of the data set: Neurotoxicity in F1 albino mouse assessed as minimal motor impairment at 300 mg/kg, ip after 0.5 hrs by rotorod test. Type of data set: toxicity, organism-based. More on the design: dose 300 mg/kg, route intraperitoneal. The settings on record: in vivo. The essentials:
as §1
(The rotarod test checks motor coordination on a turning rod.)

The test system of data set [8] is Mus musculus. The experiment in a line: Neurotoxicity in F1 albino mouse assessed as minimal motor impairment at 300 mg/kg, ip after 1 hr by rotorod test. Type of data set: toxicity, organism-based. More on the design: dose 300 mg/kg, route intraperitoneal. The settings on record: in vivo. The method, boiled down: as §1
Data set [9] has as its system Mus musculus. Nature of the data set: Neurotoxicity in F1 albino mouse assessed as minimal motor impairment at 300 mg/kg, ip after 4 hrs by rotorod test. Format: toxicity, organism-based. More on the design: dose 300 mg/kg, route intraperitoneal. To be noted: in vivo. The essentials: as §1
Data set [10] deals with Rattus norvegicus. The experiment in a line: Anticonvulsant activity in Sprague-Dawley albino rat assessed as protection against maximal electroshock-induced seizures at 30 mg/kg, po after 2 hrs. Type of data set: functional, organism-based. The arrangement: dose 30 mg/kg. The method, boiled down:
(§2)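 Male Sprague-Dawley albino rats (100–150 g), groups of 4. Oral suspension in 0.5% methylcellulose/water. Protection assessed by maximal electroshock or subcutaneous pentylenetetrazole; motor impairment by rotorod. Time points 0.25–4 h. Value is protected (or toxic)/tested animals.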

The test system of data set [11] is Rattus norvegicus. The experiment in a line: Anticonvulsant activity in Sprague-Dawley albino rat assessed as protection against subcutaneous pentylenetetrazole-induced seizures at 50 mg/kg, po after 0.25 hrs. Format: functional, organism-based. The arrangement: dose 50 mg/kg. The method, boiled down: as §2
Data set [12] deals with Rattus norvegicus. The experiment in a line: Anticonvulsant activity in Sprague-Dawley albino rat assessed as protection against subcutaneous pentylenetetrazole-induced seizures at 50 mg/kg, po after 1 hr. Type of data set: functional, organism-based. More on the design: dose 50 mg/kg. The essentials: as §2
The test system of data set [13] is Rattus norvegicus. The experiment in a line: Anticonvulsant activity in Sprague-Dawley albino rat assessed as protection against subcutaneous pentylenetetrazole-induced seizures at 50 mg/kg, po after 4 hrs. More on the design: dose 50 mg/kg. Format: functional, organism-based. The method, boiled down:
as §2

In data set [14] the test system is Rattus norvegicus. Nature of the data set: Neurotoxicity in Sprague-Dawley albino rat assessed as minimal motor impairment at 30 mg/kg, po after 0.5 hrs by rotorod test. The arrangement: dose 30 mg/kg, route oral. The settings on record: in vivo. Type of data set: toxicity, organism-based. The method, boiled down:
as §2

Data set [15] has as its system Rattus norvegicus. The experiment in a line: Neurotoxicity in Sprague-Dawley albino rat assessed as minimal motor impairment at 30 mg/kg, po after 1 hr by rotorod test. Type of data set: toxicity, organism-based. More on the design: dose 30 mg/kg, route oral. To be noted: in vivo. The method, boiled down:
as §2

For data set [16], the target named is Adenosine receptor A2a (Homo sapiens, UniProt P29274). Nature of the data set: Displacement of [3H]MSX-2 from human recombinant adenosine A2A receptor expressed in CHO cells. Type of data set: cell-based.
Adenosine receptor A2a (Homo sapiens, UniProt P29274), sequence (P29274 whole entry): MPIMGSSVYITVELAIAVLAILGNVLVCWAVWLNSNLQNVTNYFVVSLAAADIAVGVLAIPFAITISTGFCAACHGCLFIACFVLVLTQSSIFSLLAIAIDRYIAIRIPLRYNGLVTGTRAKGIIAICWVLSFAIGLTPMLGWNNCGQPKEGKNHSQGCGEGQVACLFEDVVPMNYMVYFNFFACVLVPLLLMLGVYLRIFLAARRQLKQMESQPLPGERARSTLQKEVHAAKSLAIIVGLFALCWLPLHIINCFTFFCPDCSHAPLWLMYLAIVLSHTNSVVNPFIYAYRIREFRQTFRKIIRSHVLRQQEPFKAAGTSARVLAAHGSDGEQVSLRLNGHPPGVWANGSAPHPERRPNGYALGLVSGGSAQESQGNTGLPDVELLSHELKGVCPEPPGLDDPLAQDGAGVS
The target of another data set is T2, Adenosine receptor A2b (Homo sapiens, UniProt P29275).
T2 sequence (P29275 whole entry): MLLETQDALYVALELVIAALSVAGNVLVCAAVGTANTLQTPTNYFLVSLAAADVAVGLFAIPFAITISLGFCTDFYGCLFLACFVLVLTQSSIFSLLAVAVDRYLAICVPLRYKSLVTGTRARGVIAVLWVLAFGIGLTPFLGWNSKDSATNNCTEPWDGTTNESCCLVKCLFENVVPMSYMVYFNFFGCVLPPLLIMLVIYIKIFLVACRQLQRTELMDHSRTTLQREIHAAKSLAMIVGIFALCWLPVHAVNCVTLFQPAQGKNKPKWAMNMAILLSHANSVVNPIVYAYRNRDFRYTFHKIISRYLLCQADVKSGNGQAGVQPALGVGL
Nature of the data set: Displacement of [3H]ZM241385 from human adenosine A2B receptor expressed in CHO cells. Type of data set: cell-based.

Data set [17] deals with T3, Adenosine receptor A1 (Homo sapiens, UniProt P30542).
T3 sequence (P30542 whole entry): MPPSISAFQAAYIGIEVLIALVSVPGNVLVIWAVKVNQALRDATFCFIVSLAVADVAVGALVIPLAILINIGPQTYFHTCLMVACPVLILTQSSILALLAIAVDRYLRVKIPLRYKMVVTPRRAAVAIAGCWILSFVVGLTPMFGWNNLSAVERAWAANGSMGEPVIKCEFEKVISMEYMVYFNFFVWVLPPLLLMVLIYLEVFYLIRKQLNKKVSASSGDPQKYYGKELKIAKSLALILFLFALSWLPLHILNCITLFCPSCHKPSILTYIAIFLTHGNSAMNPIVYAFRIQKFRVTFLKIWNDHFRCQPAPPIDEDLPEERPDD
The experiment in a line: Displacement of [3H]CCPA from human recombinant adenosine A1 receptor expressed in CHO cells. Format: cell-based.

In data set [18] the target is Adenosine receptor A2a (Rattus norvegicus, UniProt P30543). The experiment in a line: Displacement of [3H]MSX-2 from adenosine A2A receptor in rat brain striatal membrane. Format: cell membranes.
Adenosine receptor A2a (Rattus norvegicus, UniProt P30543), sequence (P30543 whole entry): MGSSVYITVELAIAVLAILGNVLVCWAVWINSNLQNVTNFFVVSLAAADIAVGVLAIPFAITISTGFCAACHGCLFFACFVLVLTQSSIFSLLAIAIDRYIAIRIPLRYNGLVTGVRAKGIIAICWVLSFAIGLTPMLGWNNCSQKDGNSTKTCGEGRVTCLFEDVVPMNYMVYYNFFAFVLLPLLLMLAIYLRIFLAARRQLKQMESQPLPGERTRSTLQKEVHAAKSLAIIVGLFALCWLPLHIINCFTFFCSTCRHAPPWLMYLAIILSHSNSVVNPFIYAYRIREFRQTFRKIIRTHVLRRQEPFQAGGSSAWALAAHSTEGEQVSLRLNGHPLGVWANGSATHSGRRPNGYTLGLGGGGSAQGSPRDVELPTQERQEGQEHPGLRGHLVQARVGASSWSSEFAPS
In data set [19] the target is T4, Adenosine receptor A1 (Rattus norvegicus, UniProt P25099).
T4 sequence (P25099 whole entry): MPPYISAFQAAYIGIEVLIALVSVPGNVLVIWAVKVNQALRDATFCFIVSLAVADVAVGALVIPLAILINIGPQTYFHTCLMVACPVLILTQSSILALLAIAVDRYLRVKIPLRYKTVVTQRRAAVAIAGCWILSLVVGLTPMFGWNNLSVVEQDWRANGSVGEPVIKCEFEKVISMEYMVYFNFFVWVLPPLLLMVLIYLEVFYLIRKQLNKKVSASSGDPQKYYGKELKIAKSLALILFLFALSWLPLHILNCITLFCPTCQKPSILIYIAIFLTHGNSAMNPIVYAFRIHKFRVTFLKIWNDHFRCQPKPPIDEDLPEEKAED
The experiment in a line: Displacement of [3H]CCPA from adenosine A1 receptor in rat brain cortical membrane. Type of data set: cell membranes.

One may read the inhibition as the share of the control response that was lost under treatment. What is called Ki is the equilibrium dissociation constant of an inhibitor or competing ligand from its target.

The source made the active and inactive calls. The rule behind the calls is not given here.

Regarding `Cn1c(=O)c2c(nc3n2CCCN3CC2CC2)n(C)c1=O`, the inhibition in [1] is 1%. The outcome in the data set with Mus musculus [2] and in the data set with Mus musculus [4] was Active. Further, the outcome in the data set on Mus musculus [3], with Mus musculus [5], in the data set with Mus musculus [6], in the data set on Rattus norvegicus [10], in the data set on Rattus norvegicus [11] and in the data set on Rattus norvegicus [12] was inactive. Besides, the outcome with Rattus norvegicus [13] was inactive. Moreover, the Activity result was “Toxic” in the data set on Mus musculus [7]; “Non-toxic” with Mus musculus [8]; “Non-toxic” in the data set on Mus musculus [9]; “Non-toxic” in the data set with Rattus norvegicus [14]; “Non-toxic” with Rattus norvegicus [15]. For the same molecule, the Ki turned out to be 417 nM on Adenosine receptor A2a [16]; 12500 nM at Adenosine receptor A2b; 7130 nM on Adenosine receptor A1 [17]; 980 nM at Adenosine receptor A2a [18]; 2390 nM on Adenosine receptor A1 [19].
